In ChEMBL document CHEMBL1127055, “Pyrrolo[1,2-a]benzimidazole-based aziridinyl quinones. A new class of DNA cleaving agent exhibiting G and A base specificity” (1993):

Key:
Format in all cases: functional, Homo sapiens
[1] = tested on: LXFL 529; assay: Tested for cytotoxic activity against non-small cell lung cancer LXFL-529L cell line
In short: (§1)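 Screened in a panel of 60 human cancer cell lines. The read-out was LC50, the concentration needed for 50% cell kill. Values were reported as log LC50 in a mean graph and plotted against the log of the panel mean LC50.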

[2] = tested on: OVCAR-4; assay: Tested for cytotoxic activity against ovarian cancer OVCAR-4 cell line; in short: as §1
[3] = tested on: SN12C; assay: Tested for cytotoxic activity against renal cancer SN12C cell line; in short: as §1
[4] = tested on: SF-268; assay: Tested for cytotoxic activity against CNS cancer […] cell line; in short: as §1
[5] = tested on: SNB-78; assay: Tested for cytotoxic activity against CNS cancer SNB-78 cell line; in short: as §1
[6] = tested on: HOP-92; assay: Tested for cytotoxic activity against non-small cell lung cancer HOP92 cell line; in short: as §1
[7] = tested on: SW-620; assay: Tested for cytotoxic activity against colon cancer SW-620 cell line; in short: as §1
[8] = tested on: M14; assay: Tested for cytotoxic activity against melanoma M14 cell line; in short: as §1
[9] = tested on: XF498; assay: Tested for cytotoxic activity against CNS cancer XF498 cell line; in short: as §1
[10] = tested on: ACHN; assay: Tested for cytotoxic activity against renal cancer ACHN cell line; in short: as §1
[11] = tested on: OVCAR-5; assay: Tested for cytotoxic activity against ovarian cancer OVCAR-5 cell line; in short: as §1
[12] = tested on: SNB-19; assay: Tested for cytotoxic activity against CNS cancer SNB-19 cell line; in short: as §1
[13] = tested on: RXF 393; assay: Tested for cytotoxic activity against renal cancer RXF-393 cell line; in short: as §1
[14] = tested on: SF-539; assay: Tested for cytotoxic activity against CNS cancer […] cell line; in short: as §1
[15] = tested on: CCRF-CEM; assay: Tested for cytotoxic activity against leukemia CCRF-CEM cell line; in short: as §1
[16] = tested on: A549; assay: Tested for cytotoxic activity against non-small cell lung cancer A549/ATCC cell line; in short: as §1
[17] = tested on: UACC-257; assay: Tested for cytotoxic activity against melanoma UACC-257 cell line; in short: as §1
[18] = tested on: SF-295; assay: Tested for cytotoxic activity against CNS cancer SF-295 cell line; in short: as §1
[19] = tested on: U-251; assay: Tested for cytotoxic activity against CNS cancer U251 cell line; in short: as §1
[20] = tested on: LOX IMVI; assay: Tested for cytotoxic activity against melanoma […] cell line; in short: as §1
[21] = tested on: HT-29; assay: Tested for cytotoxic activity against colon cancer HT-29 cell line; in short: as §1
[22] = tested on: MOLT-4; assay: Tested for cytotoxic activity against leukemia MOLT-4 cell line; in short: as §1
[23] = tested on: TK-10; assay: Tested for cytotoxic activity against renal cancer TK-10 cell line; in short: as §1
[24] = tested on: DMS-114; assay: Tested for cytotoxic activity against small cell lung cancer DMS114 cell line; in short: as §1
[25] = tested on: IGROV-1; assay: Tested for cytotoxic activity against ovarian cancer IGROVI cell line; in short: as §1
[26] = tested on: CAKI-1; assay: Tested for cytotoxic activity against renal cancer CAKI-1 cell line; in short: as §1
[27] = tested on: 786-0; assay: Tested for cytotoxic activity against renal cancer 786-0 cell line; in short: as §1
[28] = tested on: OVCAR-8; assay: Tested for cytotoxic activity against ovarian cancer OVCAR-8 cell line; in short: as §1
[29] = tested on: HOP-18; assay: Tested for cytotoxic activity against non-small cell lung cancer HOP-18 cell line; in short: as §1
[30] = tested on: K562; assay: Tested for cytotoxic activity against leukemia K-562 cell line; in short: as §1
[31] = tested on: SK-OV-3; assay: Tested for cytotoxic activity against ovarian cancer SK-OV-3 cell line; in short: as §1
[32] = tested on: Malme-3M; assay: Tested for cytotoxic activity against melanoma MALME-3M cell line; in short: as §1
[33] = tested on: SK-MEL-2; assay: Tested for cytotoxic activity against melanoma SK-MEL-2 cell line; in short: as §1
[34] = tested on: M19-MEL; assay: Tested for cytotoxic activity against melanoma M19-MEL cell line; in short: as §1
[35] = tested on: DLD-1; assay: Tested for cytotoxic activity against colon cancer DLD-1 cell line; in short: as §1
[36] = tested on: UACC-62; assay: Tested for cytotoxic activity against melanoma UACC-62 cell line; in short: as §1
[37] = tested on: SK-MEL-28; assay: Tested for cytotoxic activity against melanoma SK-MEL-28; in short: as §1
[38] = tested on: KM12; assay: Tested for cytotoxic activity against colon cancer KM-12 cell line; in short: as §1
[39] = tested on: OVCAR-3; assay: Tested for cytotoxic activity against ovarian cancer OVCAR -3 cell line; in short: as §1
[40] = tested on: EKVX; assay: Tested for cytotoxic activity against non-small cell lung cancer […] cell line; in short: as §1
[41] = tested on: NCI-H23; assay: Tested for cytotoxic activity against non-small cell lung cancer NCI-H23 cell line; in short: as §1
[42] = tested on: SNB-75; assay: Tested for cytotoxic activity against CNS cancer SNB-75 cell line; in short: as §1
[43] = tested on: NCI-H226; assay: Tested for cytotoxic activity against non-small cell lung cancer NCI-H226 cell line; in short: as §1
[44] = tested on: NCI-H522; assay: Tested for cytotoxic activity against non-small cell lung cancer NCI-H522 cell line; in short: as §1
[45] = tested on: HOP-62; assay: Tested for cytotoxic activity against non-small cell lung cancer HOP-62 cell line; in short: as §1
[46] = tested on: COLO 205; assay: Tested for cytotoxic activity against colon cancer COLO 205 cell line; in short: as §1
[47] = tested on: KM-20L2; assay: Tested for cytotoxic activity against colon cancer KM20L2 cell line; in short: as §1
[48] = tested on: UO-31; assay: Tested for cytotoxic activity against renal cancer UO-31 cell line; in short: as §1
[49] = tested on: NCI-H322M; assay: Tested for cytotoxic activity against non-small cell lung cancer NCI-H322M cell line; in short: as §1
[50] = tested on: SK-MEL-5; assay: Tested for cytotoxic activity against melanoma SK-MEL-5 cell line; in short: as §1

What does the source list for `CC(=O)OC1CCn2c1nc1c2C(=O)C(C)=C(N2CC2)C1=O` (stereo not given)?
LC50 [1]: 7.33; LC50 [2]: 7.19; LC50 [3]: 7.12; LC50 [4]: 5.67; LC50 [5]: 5.39; LC50 [6]: 5.14; LC50 [7]: 6.22; LC50 [8]: <8; LC50 [9]: 7.09; LC50 [10]: 6.53; LC50 [11]: 6.53; LC50 [12]: 6.54; LC50 [13]: <8; LC50 [14]: 7.89; LC50 [15]: >4; LC50 [16]: 5.44; LC50 [17]: 6.71; LC50 [18]: 6.47; LC50 [19]: 6.53; LC50 [20]: <8; LC50 [21]: 6.03; LC50 [22]: >4; LC50 [23]: 6.06; LC50 [24]: >4; LC50 [25]: 5.85; LC50 [26]: 5.53; LC50 [27]: 7.36; LC50 [28]: 7.09; LC50 [29]: 6.64; LC50 [30]: >4; LC50 [31]: 6.36; LC50 [32]: 7.26; LC50 [33]: 7.61; LC50 [34]: 5.12; LC50 [35]: 7.66; LC50 [36]: <8; LC50 [37]: 7.59; LC50 [38]: 7.02; LC50 [39]: 6.34; LC50 [40]: 6.55; LC50 [41]: <8; LC50 [42]: 7.56; LC50 [43]: 7.09; LC50 [44]: <8; LC50 [45]: <8; LC50 [46]: 4.82; LC50 [47]: 6.64; LC50 [48]: <8; LC50 [49]: 6.63; LC50 [50]: <8
